Laboratory results from ChEMBL document CHEMBL1811906, “Synthesis and evaluation of strand and turn modified ring-extended gramicidin S derivatives” (Bioorg Med Chem, 2011).
Values after ≈ are worked out from the molar mass of the structure shown. Residues, ends and D or L forms follow the SMILES beside them.

Columns and labels:
[1] = test system: Staphylococcus epidermidis; assay: Antimicrobial activity against Staphylococcus epidermidis ATCC 12228 after 24 hrs by broth dilution method; type: functional; conditions: ATCC 12228, 24 h
How it was run: (§1)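 Strains stored at −70 °C, grown at 30 °C on blood agar, suspended in physiological saline to OD595 0.1, diluted 10× in saline. 2 µL inoculum added to 100 µL nutrient broth with yeast extract. Peptides dissolved in ethanol (4 g/L), diluted in water (1 g/L), then two-fold in broth (64 to 1 mg/L). Incubated at 30 °C; MIC read as lowest concentration inhibiting growth at 24 h.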

[2] = Toxicity in human erythrocytes assessed as hemolytic activity after 4 hrs; type: cell-based; conditions: erythrocyte
How it was run: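 Heparinized fresh blood spun at 1000 g, 10 °C; erythrocytes washed three times in 0.85% saline and diluted to 1/25 packed volume. Peptide stocks 1.5 mM in 30% DMSO/saline, serially two-fold diluted in saline. Cells added, then incubated 4 h at 37 °C and centrifuged. Supernatant A405 read against 1% Triton X-100 as full lysis; single experiment run in triplicate.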

Staphylococcus aureus = assay: Antimicrobial activity against Staphylococcus aureus ATCC 29213 after 24 hrs by broth dilution method; type: functional; conditions: ATCC 29213, 24 h; how it was run: as §1
Enterococcus faecalis = assay: Antimicrobial activity against Enterococcus faecalis ATCC 29212 after 24 hrs by broth dilution method; type: functional; conditions: ATCC 29212, 24 h; how it was run: as §1
Bacillus cereus = assay: Antimicrobial activity against Bacillus cereus ATCC 11778 after 24 hrs by broth dilution method; type: functional; conditions: ATCC 11778, 24 h; how it was run: as §1
Pseudomonas aeruginosa = assay: Antimicrobial activity against Pseudomonas aeruginosa ATCC 27853 after 24 hrs by broth dilution method; type: functional; conditions: ATCC 27853, 24 h; how it was run: as §1
Escherichia coli = assay: Antimicrobial activity against Escherichia coli ATCC 25922 after 24 hrs by broth dilution method; type: functional; conditions: ATCC 25922, 24 h; how it was run: as §1
Klebsiella pneumoniae = assay: Antimicrobial activity against Klebsiella pneumoniae 1190901525 after 24 hrs by broth dilution method; type: functional; conditions: Klebsiella pneumoniae, 1190901525, 24 h; how it was run: as §1
Enterobacter cloacae = assay: Antimicrobial activity against Enterobacter cloacae 1190900252 after 24 hrs by broth dilution method; type: functional; conditions: Enterobacter cloacae, 1190900252, 24 h; how it was run: as §1
Proteus mirabilis = assay: Antimicrobial activity against Proteus mirabilis 1190901236 after 24 hrs by broth dilution method; type: functional; conditions: Proteus mirabilis, 1190901236, 24 h; how it was run: as §1

Structure (SMILES)	MIC [1] [µg/mL]	HD100 [2] [µM]	MIC (Staphylococcus aureus) [µg/mL]	MIC (Enterococcus faecalis) [µg/mL]	MIC (Bacillus cereus) [µg/mL]	MIC (Pseudomonas aeruginosa) [µg/mL]	MIC (Escherichia coli) [µg/mL]	MIC (Klebsiella pneumoniae) [µg/mL]	MIC (Enterobacter cloacae) [µg/mL]	MIC (Proteus mirabilis) [µg/mL]
CC(C)C[C@@H]1NC(=O)[C@H](CCCN)NC(=O)[C@H](C(C)C)NC(=O)[C@@H]2CCCN2C(=O)[C@@H](Cc2ccccc2)NC(=O)[C@H](CC(C)C)NC(=O)[C@H](CCCN)NC(=O)[C@H](C(C)C)NC(=O)[C@@H]2CCCN2C(=O)[C@@H](Cc2ccccc2)NC1=O [GRAMICIDIN S] (HELM PEPTIDE1{L.[dF].P.V.[Orn].L.[dF].P.V.[Orn]}$PEPTIDE1,PEPTIDE1,1:R1-10:R2$$$V2.0)	4 (≈ 3.5 µM)	62.5	4 (≈ 3.5 µM)	8 (≈ 7.01 µM)	4 (≈ 3.5 µM)	64 (≈ 56.1 µM)	32 (≈ 28 µM)	64 (≈ 56.1 µM)	64 (≈ 56.1 µM)	> 64
CC(C)C[C@@H]1NC(=O)[C@H](CCCN)NC(=O)[C@H](C(C)C)NC(=O)[C@@H]2CCCN2C(=O)[C@@H](Cc2ccccc2)NC(=O)[C@H](CC(C)C)NC(=O)[C@H](CCCN)NC(=O)[C@H](C(C)C)NC(=O)[C@H](CCCN)NC(=O)[C@H](CC(C)C)NC(=O)[C@@H]2O[C@H](CNC(=O)[C@H](C(C)C)NC(=O)[C@H](CCCN)NC1=O)[C@@H](OCc1ccccc1)[C@@H]2O	4 (≈ 2.52 µM)	15.6	4 (≈ 2.52 µM)	8 (≈ 5.04 µM)	4 (≈ 2.52 µM)	16 (≈ 10.1 µM)	16 (≈ 10.1 µM)	16 (≈ 10.1 µM)	16 (≈ 10.1 µM)	> 64
CC(C)C[C@@H]1NC(=O)[C@H](CCCCN)NC(=O)[C@H](C(C)C)NC(=O)[C@@H]2CCCN2C(=O)[C@@H](Cc2ccc(O)cc2)NC(=O)[C@H](CC(C)C)NC(=O)[C@H](CCCCN)NC(=O)[C@H](C(C)C)NC(=O)[C@H](CCCCN)NC(=O)[C@H](CC(C)C)NC(=O)[C@@H]2CCCN2C(=O)[C@@H](Cc2ccc(O)cc2)NC(=O)[C@H](C(C)C)NC(=O)[C@@H](CCCCN)NC1=O (HELM PEPTIDE1{K.L.[dK].V.[dY].P.L.K.V.K.L.[dY].P.V}$PEPTIDE1,PEPTIDE1,1:R1-14:R2$$$V2.0)	8 (≈ 4.79 µM)	500	64 (≈ 38.3 µM)	64 (≈ 38.3 µM)	16 (≈ 9.58 µM)	> 64	64 (≈ 38.3 µM)	64 (≈ 38.3 µM)	64 (≈ 38.3 µM)	> 64
CC(C)C[C@@H]1NC(=O)[C@H](CCCN)NC(=O)[C@H](C(C)C)NC(=O)[C@@H]2CCCN2C(=O)[C@@H](Cc2ccccc2)NC(=O)[C@H](CC(C)C)NC(=O)[C@H](CCCN)NC(=O)[C@H](C(C)C)NC(=O)[C@H](CCCN)NC(=O)[C@H](CC(C)C)NC(=O)[C@@H]2O[C@H](CNC(=O)[C@H](C(C)C)NC(=O)[C@H](CCCN)NC1=O)[C@@H](O)[C@@H]2O	4 (≈ 2.67 µM)	31.3	8 (≈ 5.34 µM)	8 (≈ 5.34 µM)	4 (≈ 2.67 µM)	16 (≈ 10.7 µM)	8 (≈ 5.34 µM)	16 (≈ 10.7 µM)	16 (≈ 10.7 µM)	> 64
CC(C)C[C@@H]1NC(=O)[C@H](CCCN)NC(=O)[C@H](C(C)C)NC(=O)[C@@H]2CCCN2C(=O)[C@@H](Cc2ccccc2)NC(=O)[C@H](CC(C)C)NC(=O)[C@H](CCCN)NC(=O)[C@H](C(C)C)NC(=O)[C@H](CCCN)NC(=O)[C@H](CC(C)C)NC(=O)[C@@H]2CCCN2C(=O)[C@@H](Cc2ccccc2)NC(=O)[C@H](C(C)C)NC(=O)[C@@H](CCCN)NC1=O	8 (≈ 5.06 µM)	125	8 (≈ 5.06 µM)	16 (≈ 10.1 µM)	16 (≈ 10.1 µM)	8 (≈ 5.06 µM)	64 (≈ 40.5 µM)	32 (≈ 20.2 µM)	32 (≈ 20.2 µM)	> 64
CC(C)C[C@@H]1NC(=O)[C@H](CCCCN)NC(=O)[C@H](C(C)C)NC(=O)[C@@H]2CCCN2C(=O)[C@@H](Cc2ccc(O)cc2)NC(=O)[C@H](CC(C)C)NC(=O)[C@H](CCCCN)NC(=O)[C@H](C(C)C)NC(=O)[C@H](CCCCN)NC(=O)[C@H](CC(C)C)NC(=O)[C@@H]2CCCN2C(=O)[C@@H](Cc2ccc(O)cc2)NC(=O)[C@H](C(C)C)NC(=O)[C@H](CCCCN)NC1=O (HELM PEPTIDE1{K.L.K.V.[dY].P.L.K.V.K.L.[dY].P.V}$PEPTIDE1,PEPTIDE1,1:R1-14:R2$$$V2.0)	64 (≈ 38.3 µM)	3.9	> 64	32 (≈ 19.2 µM)	32 (≈ 19.2 µM)	> 64	> 64	> 64	> 64	> 64
CC(C)C[C@@H]1NC(=O)[C@H](CCCN)NC(=O)[C@H](C(C)C)NC(=O)[C@@H]2CCCN2C(=O)[C@@H](Cc2ccccc2)NC(=O)[C@H](CC(C)C)NC(=O)[C@H](CCCN)NC(=O)[C@H](C(C)C)NC(=O)[C@H](CCCN)NC(=O)[C@H](CC(C)C)NC(=O)[C@@H]2O[C@H](CNC(=O)[C@H](C(C)C)NC(=O)[C@@H](CCCN)NC1=O)[C@@H](OCc1ccccc1)[C@@H]2OCc1ccccc1	8 (≈ 4.77 µM)	500	8 (≈ 4.77 µM)	16 (≈ 9.54 µM)	8 (≈ 4.77 µM)	64 (≈ 38.2 µM)	32 (≈ 19.1 µM)	32 (≈ 19.1 µM)	32 (≈ 19.1 µM)	> 64
CC(C)C[C@@H]1NC(=O)[C@H](CCCN)NC(=O)[C@H](C(C)C)NC(=O)[C@@H]2CCCN2C(=O)[C@@H](Cc2ccccc2)NC(=O)[C@H](CC(C)C)NC(=O)[C@H](CCCN)NC(=O)[C@H](C(C)C)NC(=O)[C@H](CCCN)NC(=O)[C@H](CC(C)C)NC(=O)[C@@H]2O[C@H](CNC(=O)[C@H](C(C)C)NC(=O)[C@@H](CCCN)NC1=O)[C@@H](O)[C@@H]2O	16 (≈ 10.7 µM)	> 500	> 64	> 64	64 (≈ 42.8 µM)	> 64	64 (≈ 42.8 µM)	> 64	64 (≈ 42.8 µM)	> 64
CC(C)C[C@@H]1NC(=O)[C@H](CCCN)NC(=O)[C@H](C(C)C)NC(=O)[C@@H]2CCCN2C(=O)[C@@H](Cc2ccccc2)NC(=O)[C@H](CC(C)C)NC(=O)[C@H](CCCN)NC(=O)[C@H](C(C)C)NC(=O)[C@H](CCCN)NC(=O)[C@H](CC(C)C)NC(=O)[C@@H]2O[C@H](CNC(=O)[C@H](C(C)C)NC(=O)[C@@H](CCCN)NC1=O)[C@@H](OCc1ccccc1)[C@@H]2O	8 (≈ 5.04 µM)	500	16 (≈ 10.1 µM)	32 (≈ 20.2 µM)	8 (≈ 5.04 µM)	64 (≈ 40.3 µM)	32 (≈ 20.2 µM)	32 (≈ 20.2 µM)	32 (≈ 20.2 µM)	> 64
CC(C)C[C@@H]1NC(=O)[C@H](CCCN)NC(=O)[C@H](C(C)C)NC(=O)[C@@H]2CCCN2C(=O)[C@@H](Cc2ccccc2)NC(=O)[C@H](CC(C)C)NC(=O)[C@H](CCCN)NC(=O)[C@H](C(C)C)NC(=O)[C@H](CCCN)NC(=O)[C@H](CC(C)C)NC(=O)[C@@H]2CCCN2C(=O)[C@@H](Cc2ccccc2)NC(=O)[C@H](C(C)C)NC(=O)[C@H](CCCN)NC1=O	8 (≈ 5.06 µM)	3.9	16 (≈ 10.1 µM)	8 (≈ 5.06 µM)	16 (≈ 10.1 µM)	64 (≈ 40.5 µM)	32 (≈ 20.2 µM)	64 (≈ 40.5 µM)	64 (≈ 40.5 µM)	> 64
